# Only some compounds are listed: those with a hit (about 1.2% of all), similar ones and a draw of the others.
# GalR3 antag – blocks the human galanin receptor 3; O60755; HEK293 GalR3-CNG cAMP membrane potential fluorescence; galR3 body fused to GalR1 C-terminus; inhibition, % at 3 µM; 0.44% of 360,000 active; AID 651719;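 active = inhibition above the screen-wide average plus 3 SD, cut at about 13% in these data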;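 also: forskolin and galanin both at EC90 stimulate the cells; cAMP rise reported by CNG channel membrane potential dye signal; 0% = forskolin plus galanin with DMSO and 100% = forskolin alone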
# Rin1-Abl PPI inh – blocks binding of human Rin1 to Abl | TR-FRET Rin1/Abl binding, biochemical | 0.4% of 360,000 active | P00519+Q13671 | inhibition, % at 7.35 µM; in the data active = inhibition above about 5%, passing the limit was not always enough
# ARFGAP1 inh – rat ARFGAP1 inhibition. inhibition, % at 16.5 µM. 0.26% of 360,000 active. Q62848. Arfgap1-stimulated ARF1 GTP hydrolysis, GDP FP detection;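 active = inhibition above a per-plate limit, mean inhibition of low control wells plus 3 SD, cut at about 25% in these data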;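 also: 0% = DMSO wells with enzyme and 100% = wells lacking Arfgap1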
# Target sequence (Q62848 1-136 limits assumed): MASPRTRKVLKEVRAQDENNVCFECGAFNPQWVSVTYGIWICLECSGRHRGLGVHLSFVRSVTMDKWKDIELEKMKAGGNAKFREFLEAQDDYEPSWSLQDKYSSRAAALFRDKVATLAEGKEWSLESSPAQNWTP
#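 Material: rat Arfgap1 GAP domain (His6, aa 1-136), purified enzyme. Also added: human ARF1(Δ1-17)-GTP substrate. Compound dosing: 16.5 µM single point, 1.26% DMSO. Timing: enzyme reaction 120 min at 25 °C after 20 min preincubation. Signal: GDP detection by fluorescence polarization. Read-out basis: percent inhibition of GAP-stimulated GDP formation, scaled between DMSO and no-Arfgap1 medians.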
# ASAP1 GAP inh – blocks human ASAP1-stimulated Arf1 GTP hydrolysis; Q9ULH1; GDP FP detection; inhibition, % at 16.5 µM; 0.19% of 360,000 active; in the data active = inhibition above about 25%;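 also: 0% = vehicle with enzyme and substrate and 100% = no enzyme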
# Target sequence (Q9ULH1 325-724 limits assumed): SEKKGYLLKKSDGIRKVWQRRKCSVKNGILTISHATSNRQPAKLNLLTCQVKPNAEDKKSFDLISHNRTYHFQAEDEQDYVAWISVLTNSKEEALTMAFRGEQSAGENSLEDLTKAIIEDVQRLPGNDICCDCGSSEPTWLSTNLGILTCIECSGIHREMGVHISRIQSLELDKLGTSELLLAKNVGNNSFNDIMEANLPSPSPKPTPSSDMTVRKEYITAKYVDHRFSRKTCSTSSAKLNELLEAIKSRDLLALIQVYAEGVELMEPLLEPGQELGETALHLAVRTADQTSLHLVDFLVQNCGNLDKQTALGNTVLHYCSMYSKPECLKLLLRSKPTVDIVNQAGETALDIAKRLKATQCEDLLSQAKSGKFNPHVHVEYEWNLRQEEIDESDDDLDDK
# Rin1 Abl conf – Rin1-Abl interaction inhibition confirmation | 49% of 1,300 active | TR-FRET Rin1-Abl binding, purified proteins | inhibition, % at 7.35 µM | shares compounds with Rin1-Abl PPI inh; in the data active = inhibition above about 6.5%
# GFP quench-1 – quenches GFP fluorescence, counter-screen for Rin1-Abl inhibitors; inhibition, % at 6.75 µM; 8.5% of 1,300 active; inhibitors/quenchers counterscreen; shares compounds with Rin1-Abl PPI inh; in the data active = inhibition above about 6.5%;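 also: ABL1-eGFP fusion protein alone without its partner RIN1-SBP; 0% = protein with vehicle and 100% = wells lacking protein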
# GFP quench dose – GFP fluorescence interference dose response | shares compounds with Rin1-Abl PPI inh | GFP fluorescence interference/quenching counterscreen | IC50, µM | 230 tested, under 10 active | AID 602182;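 also: ABL1-eGFP fusion protein alone without its RIN1 binding partner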
# GFP quench-2 – GFP quenching artifact for Rin1-Abl inhibitor hits; shares compounds with Rin1-Abl PPI inh; GFP fluorescence quenching counterscreen, biochemical; IC50, µM; 25 tested, under 10 active
# Numbers without * were called inactive; / = not tested or not shown. Unless noted, no rule for the calls is given here.
SMILES,GalR3 antag,Rin1-Abl PPI inh,ARFGAP1 inh,ASAP1 GAP inh,Rin1 Abl conf,GFP quench-1,others
N#Cc1ccc(S(=O)(=O)N2CCCc3nc(-c4ccccc4)ccc32)cc1,-8.1,/,-1.5,0.1,/,/,
Cc1c(C(=O)N2CCCCCC2)oc2ccccc12,-9.5,6.6*,4.3,-5.4,0.8,-1.1,
N#C/C(=C\c1ccc(O)c(O)c1)C(=O)Nc1cccc2ncccc12,6.4,8.7*,4.7,18.0,12.5*,14.4*,
CCOc1ccc(C(C(=O)NCC2CCCO2)N(C(=O)c2snc(C(N)=O)c2N)c2ccccc2F)cc1 (stereo not given),0.8,8.5*,-9.5,-5.8,11.0*,0.0,
CCOC(=O)CCc1c(C)n[nH]c1C,-3.4,0.9,12.8,10.3,/,/,
CN(C(=O)c1ccc(NC(=O)Cc2ccc(NC(=O)C3CCN(C(=O)C4CCC4)CC3)cc2)cc1)C1CC1,-2.0,37.4*,11.9,-0.1,61.5*,0.1,
C=CCNc1nc(NCCNC(C)=O)c2sc(-c3ccccc3)cc2n1,-3.7,-7.5,5.0,-5.5,/,/,
CC(Sc1nccn1C)C(=O)Nc1ccc(C(N)=O)cc1 (stereo not given),-4.9,10.1*,-12.0,2.8,-2.1,-0.2,
Cc1ccc(SCC(=O)OCC(=O)NCc2cccs2)cc1,-2.0,-2.8,-3.3,11.4,/,/,
Cc1cc(O)cc(=O)n1-c1ccc(Cl)c(C(F)(F)F)c1,-0.8,/,-5.2,-2.5,/,/,
O=C(O)CC(C(=O)O)N1C(=O)/C(=C/C=C/c2ccco2)SC1=S (stereo not given),-0.3,17.9*,-8.4,1.2,11.4*,13.1*,
COC(=O)[C@H](Cc1ccccc1)N1CC=CS1(=O)=O,-4.1,/,11.0,11.8,/,/,
CN(CCc1ccccc1)C(=O)c1ccc(NC(=O)Cc2ccc(NC(=O)C3CCN(C(=O)C4CCCC4)CC3)cc2)cc1,-2.0,59.6*,2.6,-11.8,67.6*,0.6,GFP quench dose=>67.5;GFP quench-2=>67.5
COC(=O)C1=C(C)N(Cc2cccc(C(F)(F)F)c2)C(=NCc2ccc(OC)cc2)NC1c1ccccc1 (stereo not given),-5.7,/,8.3,-2.6,/,/,
CN(C(=O)c1ccc(NC(=O)Cc2ccc(NC(=O)C3CCN(C(=O)C4CCCC4)CC3)cc2)cc1)C1CC1,-5.1,78.2*,-7.3,5.6,84.5*,-0.7,
COc1cccc2[nH]c3c(N4CCC5(CC4)OCCO5)ncnc3c12,-2.8,-5.1,8.7,0.2,/,/,
Cc1cc(C)cc(OCc2nnc(SCC(=O)c3ccc(Br)cc3)o2)c1,-2.5,4.7*,3.3,7.6,0.8,-0.6,
CCc1ccc(CN2CCC(Oc3ccc(C(=O)N4CCCCC4)cc3)CC2)cc1,-4.1,10.1*,4.4,-9.4,3.1,-1.6,
Cc1ccc(C(C(=O)NCC2CCCO2)N(C(=O)c2snc(C(N)=O)c2N)c2ccc3c(c2)OCCO3)cc1 (stereo not given),-8.3,12.9*,0.5,3.5,13.5*,-2.1,
C#CCOC(=O)CCCC(=O)NCCCCCCCC,1.6,6.6*,6.4,8.4,-0.2,0.0,
C=CCN1C(=O)[C@]2(OCCC=C[C@H]2C)c2cc(OC)ccc21,-2.6,/,1.7,-4.5,/,/,
CCOc1ccc(N(C(=O)c2snc(C(N)=O)c2N)C(C(=O)NC2CCCC2)c2ccncc2)cc1 (stereo not given),-9.8,7.6*,-3.7,10.8,2.6,-0.3,
C[C@@H]1ON(C)[C@H]2C[C@H]3c4cc(-c5ccc(F)cc5)ccc4CCN3C[C@@H]12,-0.8,/,-4.5,2.6,/,/,
O=C(Nc1ccccc1F)C1CCCC1,-5.0,-1.0,2.9,-10.4,/,/,
C[C@@H]1CN([C@H](C)CO)C(=O)c2cc(NS(=O)(=O)c3ccccc3)ccc2O[C@@H](C)CCCCO[C@@H]1CN(C)Cc1ccc(Cl)c(Cl)c1,-7.3,/,7.4,12.5,/,/,
SMILES,GalR3 antag,Rin1-Abl PPI inh,ARFGAP1 inh,ASAP1 GAP inh,Rin1 Abl conf,GFP quench-1,others
COC(=O)C1=C(C)N(Cc2ccccc2C(F)(F)F)C(=NCc2ccccc2C(F)(F)F)NC1c1cccc(C(F)(F)F)c1 (stereo not given),-4.8,/,0.3,1.3,/,/,
CC(=O)c1c(C)cc(C)c(CSc2nnc(-c3ccco3)o2)c1C,-5.6,5.4*,6.4,1.4,-3.4,-1.6,
CCCCN1C(=O)N(C)C2C1N(C)C(=O)N2CCCC (stereo not given),-3.8,3.8,-0.8,-1.9,/,/,
COC(=O)[C@]12C[C@H](CC(=O)NCc3ccccc3)C(=O)N(Cc3ccccc3)C1=C[C@H](C(C)(C)C)O[C@@H]2C,-7.0,/,1.7,1.4,/,/,
COc1ccc(CNC2CCCc3ccccc32)c(OC)c1 (stereo not given),-10.2,6.2*,5.5,-3.9,0.1,-0.4,
Cc1cc(N2CCNC[C@H]2C)ccc1N1C[C@@H](C)O[C@@H](C)C1,-6.8,/,8.0,-3.2,/,/,
C=CCn1cnnc1SCC(=O)N(C)CC1COc2ccccc2O1 (stereo not given),-7.4,3.1,-4.0,-3.7,/,/,
O=C(NC1CCCCCCC1O)c1ccccc1 (stereo not given),-6.1,-3.9,6.3,4.6,/,/,
Cc1nnc(-c2cccc(Br)c2)c2cn(-c3ccccc3)nc12,-3.2,-5.0,-1.2,12.1,/,/,
COC(=O)C1=C(C)NC(=S)NC1c1ccc(Br)cc1 (stereo not given),-5.7,/,-7.0,2.1,/,/,
Cc1ccc(OCc2nnc(SCC(=O)Nc3sc(C)c(C)c3C#N)n2C)cc1,-4.2,3.2,14.8,-4.2,/,/,
Oc1ccc(C2=Nn3c(nnc3-c3ccco3)SC2)cc1O,1.1,5.9*,8.7,9.6,3.9,16.9*,
CC(=O)c1ccc(OCCCC(=O)N2CCN(S(=O)(=O)c3ccc(C)cc3C)CC2)cc1,-4.8,7.5*,-13.2,-7.8,-0.1,-0.1,
CCOc1cc(/C=C2/C(=O)N(c3ccccc3)N=C2C)ccc1OC(=O)c1ccco1,1.9,19.3*,1.4,-11.3,-3.6,-4.0,
CN(CCc1ccccc1)C(=O)c1ccc(NC(=O)Cc2ccc(NC(=O)C3CCN(C(=O)c4ccccc4)CC3)cc2)cc1,-6.2,41.4*,10.5,6.2,41.6*,0.5,GFP quench dose=>67.5;GFP quench-2=>67.5
CN(CCc1ccccc1)C(=O)c1ccc(NC(=O)Cc2ccc(NC(=O)C3CCN(C(=O)C4CC4)CC3)cc2)cc1,-5.3,13.0*,13.1,-3.0,14.7*,-4.0,
COCC(=O)OC1CCn2c1nc1c2C(=O)C(C)=C(NC(C)=O)C1=O (stereo not given),-6.1,17.8*,-14.4,22.4,16.5*,0.5,
COC(=O)C1=C(C)N(C)C(=NCc2ccc3c(c2)OCO3)NC1c1cccc(Cl)c1 (stereo not given),-1.0,/,11.4,19.8,/,/,
COc1ccc(OC)c(CN(CC(F)(F)F)S(=O)(=O)c2ccccc2Br)c1,-6.5,/,-4.0,-4.4,/,/,
